Experimental data taken from ChEMBL document CHEMBL3585252, “Selaginellin and biflavonoids as protein tyrosine phosphatase 1B inhibitors from Selaginella tamariscina and their glucose uptake stimulatory effects” (Bioorg Med Chem, 2015).

Experiments:
[1] = molecular target: T1, Tyrosine-protein phosphatase non-receptor type 1 (Homo sapiens, UniProt P18031); assay: Competitive inhibition of human recombinant PTP1B using p-NPP as substrate preincubated for 10 mins followed by substrate addition measured after 20 mins by Lineweaver-Burk/Dixon plot analysis
T1 sequence (P18031 whole entry): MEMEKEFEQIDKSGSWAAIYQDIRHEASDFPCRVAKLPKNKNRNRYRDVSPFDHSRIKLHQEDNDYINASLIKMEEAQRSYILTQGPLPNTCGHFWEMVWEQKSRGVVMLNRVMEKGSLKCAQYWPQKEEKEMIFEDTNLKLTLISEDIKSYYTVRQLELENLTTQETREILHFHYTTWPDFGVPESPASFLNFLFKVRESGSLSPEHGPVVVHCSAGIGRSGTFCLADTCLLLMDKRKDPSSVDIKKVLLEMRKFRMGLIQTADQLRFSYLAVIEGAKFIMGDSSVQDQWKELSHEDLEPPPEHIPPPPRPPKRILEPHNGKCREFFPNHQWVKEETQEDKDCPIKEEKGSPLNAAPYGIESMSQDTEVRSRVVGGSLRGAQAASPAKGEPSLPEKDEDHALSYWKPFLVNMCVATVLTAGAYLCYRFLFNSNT
Procedure, shortened: (§1)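 Kinetic mode and Ki came from Lineweaver–Burk and Dixon plots of initial velocity at several substrate and inhibitor concentrations. Ki was read as the negative x-axis value where three Dixon lines intersect. Data are the mean reciprocal initial velocity, n = 3 replicates per substrate concentration.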

[2] = molecular target: T2, Tyrosine-protein phosphatase non-receptor type 1 (Mus musculus) (UniProt P35821); assay: Inhibition of PTP1B in mouse 3T3L1 cells assessed as stimulation of 2-NBDG uptake preincubated for 24 hrs followed by 2-NBDG addition measured after 30 mins by fluorescence reader analysis; format: cell-based; settings: 3T3-L1
T2 sequence (whole entry): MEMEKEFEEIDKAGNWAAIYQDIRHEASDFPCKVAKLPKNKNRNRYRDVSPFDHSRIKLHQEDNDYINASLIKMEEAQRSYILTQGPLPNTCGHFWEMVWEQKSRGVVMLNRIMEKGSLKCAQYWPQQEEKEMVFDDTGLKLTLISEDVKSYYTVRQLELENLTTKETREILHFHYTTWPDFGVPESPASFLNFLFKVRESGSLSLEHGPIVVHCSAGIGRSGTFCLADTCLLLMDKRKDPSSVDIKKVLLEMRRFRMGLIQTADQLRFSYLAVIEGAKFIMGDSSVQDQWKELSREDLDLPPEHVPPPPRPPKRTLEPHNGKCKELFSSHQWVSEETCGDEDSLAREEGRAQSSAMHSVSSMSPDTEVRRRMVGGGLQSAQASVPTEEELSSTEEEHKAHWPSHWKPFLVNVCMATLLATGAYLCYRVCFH
Procedure, shortened: (§2)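 3T3-L1 preadipocytes were grown to confluence and differentiated for 8 days (days 0–8). Mature adipocytes were treated with compound at 5 and 10 µM, or with insulin at 100 nM; DMSO was the vehicle control. 2-NBDG was then added for 30 min. Uptake is expressed as fold induction over the DMSO control.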

[3] = Cytotoxicity against mouse 3T3L1 cells assessed as inhibition of cell viability at 5 to 10 uM after 48 hrs by MTT assay; format: cell-based; settings: 3t3-l1, 48 h
Procedure, shortened: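 Differentiated 3T3-L1 adipocytes were exposed to compound at 5 and 10 µM without 2-NBDG. Viability was read by MTT assay.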

[4] = molecular target: T1, Tyrosine-protein phosphatase non-receptor type 1; assay: (§3) Inhibition of human recombinant PTP1B using p-NPP as substrate preincubated for 10 mins followed by substrate addition measured after 20 mins by microplate reader analysis
Procedure, shortened: (§4)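 Enzyme inhibition was tested at graded concentrations. IC50 was obtained by regression analysis and reported as mean ± SD of three replicates.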

[5] = molecular target: T3, Tyrosine-protein phosphatase non-receptor type 1 (Homo sapiens) (UniProt P18031); assay: as §3; procedure, shortened: as §4
T3 sequence (whole entry): T1 sequence (P18031 whole entry)

[6] = molecular target: T1, Tyrosine-protein phosphatase non-receptor type 1; assay: Mixed-competitive inhibition of human recombinant PTP1B using p-NPP as substrate preincubated for 10 mins followed by substrate addition measured after 20 mins by Lineweaver-Burk/Dixon plot analysis; procedure, shortened: as §1
[7] = molecular target: T1, Tyrosine-protein phosphatase non-receptor type 1; assay: Uncompetitive inhibition of human recombinant PTP1B using p-NPP as substrate preincubated for 10 mins followed by substrate addition measured after 20 mins by Lineweaver-Burk/Dixon plot analysis; procedure, shortened: as §1
[8] = molecular target: T2, Tyrosine-protein phosphatase non-receptor type 1 (Mus musculus); assay: Inhibition of PTP1B in mouse 3T3L1 cells assessed as stimulation of 2-NBDG uptake at 10 uM preincubated for 24 hrs followed by 2-NBDG addition measured after 30 mins by fluorescence reader analysis relative to control; format: cell-based; settings: 3T3-L1; procedure, shortened: as §2

Row | Structure (SMILES) | Ki [1] [µM] | inhibition [2] | Activity [3] | IC50 [4] [µM] | inhibition [5] | Ki [6] [µM] | Ki [7] [µM] | fold change (FC) [8]
1 | O=c1cc(-c2ccc(O)cc2)oc2c(-c3c(O)cc(O)c4c(=O)cc(-c5ccc(O)cc5)oc34)c(O)cc(O)c12 [CUPRESSUFLAVONE] | 10.7 | Dose-dependent effect | Non-toxic | 9.6 | Dose-dependent effect | – | – | –
2 | O=c1cc(-c2ccc(O)c(-c3c(O)cc(O)c4c(=O)cc(-c5ccc(O)cc5)oc34)c2)oc2cc(O)cc(O)c12 [AMENTOFLAVONE] | – | Dose-dependent effect | Non-toxic | 7.4 | Dose-dependent effect | 7.8 | – | –
3 | O=C1C[C@@H](c2cc(-c3c(O)ccc4c(=O)cc(-c5ccc(O)cc5)oc34)c(O)cc2O)Oc2cc(O)cc(O)c21 | – | Dose-dependent effect | Non-toxic | 9.8 | Dose-dependent effect | – | 10.4 | –
4 | O=C(O)c1c(-c2ccc(O)cc2)ccc(CO)c1C#Cc1ccc(O)cc1 | – | Dose-dependent effect | Non-toxic | 13.2 | Dose-dependent effect | 14.5 | – | 1.24
5 | O=c1cc(-c2ccc(O)c(-c3c(-c4ccc(O)cc4)oc4cc(O)cc(O)c4c3=O)c2)oc2cc(O)cc(O)c12 [TAIWANIAFLAVONE] | – | Dose-dependent effect | Non-toxic | 5.4 | Dose-dependent effect | 4.5 | – | 1.47
6 | O=c1cc(-c2ccc(O)c(-c3c(O)cc4oc(-c5ccc(O)cc5)cc(=O)c4c3O)c2)oc2cc(O)cc(O)c12 [ROBUSTAFLAVONE] | – | Dose-dependent effect | Non-toxic | 6.2 | Dose-dependent effect | 6.8 | – | –
7 | O=c1c(-c2c(O)cc(O)c3c(=O)cc(-c4ccc(O)cc4)oc23)c(-c2ccc(O)cc2)oc2cc(O)cc(O)c12 | – | Dose-dependent effect | Non-toxic | 4.5 | Dose-dependent effect | 4.6 | – | 1.44
